Results published in ChEMBL document CHEMBL3994599, “Pallidopenillines: Polyketides from the Alga-Derived Fungus Penicillium thomii Maire KMM 4675” (J Nat Prod, 2016).
Activity calls are given as the source filed them. The rule behind the calls is not given here.

Tests used:
MEL28 = assay: Cytotoxicity against human MEL28 cells assessed as reduction in cell viability up to 100 uM after 24 to 72 hrs by MTT assay; assay type: functional, cell-based
HCT-116 = assay: Cytotoxicity against human HCT116 cells assessed as reduction in cell viability up to 100 uM after 24 to 72 hrs by MTT assay; assay type: functional, cell-based
RAW264.7 = assay: Inhibition of ROS generation in mouse RAW264.7 cells at 10 uM after 24 hrs by H2DCF-DA staining based fluorescence assay relative to control; assay type: functional; details: RAW264.7, 24 h
Procedure, shortened: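 RAW 264.7 murine macrophages were stimulated with lipopolysaccharide (LPS), and compounds were tested at 10 μM. ROS levels were expressed as percent change relative to control cells treated with LPS alone. Significance was reported as p values.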

CWR22R [1] = assay: Cytotoxicity against human 22Rv1 cells assessed as reduction in cell viability up to 72 hrs by MTT assay; assay type: functional, cell-based; details: 22Rv1, 72 h
CWR22R [2] = assay: Cytotoxicity against human 22Rv1 cells assessed as inhibition of colony formation at 1 uM relative to control; assay type: functional
Procedure, shortened: (§1)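 Soft agar method: 22Rv1 human prostate cancer cells were grown in soft agar with compound. Colony formation and growth were compared with untreated control.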

CWR22R [3] = assay: Cytotoxicity against human 22Rv1 cells assessed as inhibition of colony formation at 2 uM relative to control; assay type: functional; procedure, shortened: as §1

Row | Compound | Activity (MEL28) | Activity (HCT-116) | inhibition at 10 µM (RAW264.7) [%] | IC50 (CWR22R [1]) [µM] | inhibition at 1 µM (CWR22R [2]) [%] | inhibition at 2 µM (CWR22R [3]) [%]
1 | CC(=O)OCCC(=O)[C@@H]1[C@H]2CC[C@H](COC(C)=O)C[C@@H]2C=C[C@@]1(C)O | inactive | inactive | – | – | – | –
2 | CC(=O)OCCC(=O)[C@@H]1[C@H]2CC[C@H](CO)C[C@@H]2C=C[C@@]1(C)O | inactive | inactive | 27 | – | – | –
3 | CC(=O)OCCC(=O)[C@@H]1[C@H]2CC[C@H](C)[C@@H](O)[C@@H]2[C@H](Cl)[C@@H](O)[C@@]1(C)O | – | – | 37 | – | – | –
4 | CC(=O)OCCC(=O)[C@H]1C(C)=C[C@@H](O)[C@H]2[C@H](O)[C@@H](C)CC[C@H]12 | – | – | 36 | 9.8 | 40 | –
5 | CC(=O)OCCC(=O)[C@@H]1[C@H]2CC[C@H](C)[C@@H](O)[C@@H]2C=C[C@@]1(C)O | inactive | inactive | – | – | – | 40
6 | CC(=O)OC[C@H]1CC[C@@H]2[C@@H](C(=O)CCO)[C@](C)(O)C=C[C@H]2C1 | inactive | inactive | – | – | – | –
7 | C[C@H]1CC[C@H]2[C@@H](C=C[C@@](C)(O)[C@@H]2C(=O)CCO)[C@@H]1O | inactive | inactive | – | – | – | –
